# Activity calls are given as the source filed them. The calls are words filed in the database; no cut-off is given here.
# Experiments:
# [1] = DPPH radical scavenging activity; assay type: functional
# How it was run: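 Compound mixed with 0.1 mM acetic acid buffer and warmed to 25 °C for 5 min, then 0.2 mM DPPH in ethanol added. Absorbance read at 517 nm after 30 min. Scavenging rate (%) = {1 − (A − C)/B} × 100, with sample, colour-contrast and blank absorbances. 50% scavenging concentration calculated from the scavenging rate.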
# [2] = system: Microglia; assay: Suppression of LPS-induced NO production in Sprague-Dawley rat microglia after 24 hrs; assay type: functional, cell-based
# How it was run: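 Primary microglia from postnatal day-1 Sprague–Dawley rat cortex, grown 10–14 days in MEM/10% FBS, detached by shaking and replated. Cells given LPS 1 µg/mL with compound (1, 5, 10, 20 µM) for 24 h at 37 °C. Supernatant nitrite measured by Griess reaction at 540 nm. Three independent experiments in triplicate.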
# [3] = system: Cortical neurone; assay: Inhibition of glutamate-induced neurotoxicity in mouse cortical neurons assessed as cell death at 5 uM after 24 hrs relative to NMDA; assay type: functional
# How it was run: (§1)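 Mixed cortical neuron/glia cultures from fetal day-15 mouse cortex, on poly-D-lysine/laminin. Cytosine arabinoside 10 uM from DIV 6. Cultures exposed in serum-free MEM to 60 µM glutamate plus compound for 24 h at 37 °C. Viability by WST-1 (1:10, 2 h, 37 °C), read at 450 nm with 650 nm reference and normalized to untreated wells. Three independent experiments in triplicate.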
# [4] = system: Cortical neurone; assay: Inhibition of glutamate-induced neurotoxicity in mouse cortical neurons assessed as cell death at 10 uM after 24 hrs relative to NMDA; assay type: functional; how it was run: as §1
SMILES,IC50 [1],Activity [2],Activity [3],Activity [4]
COc1cc(/C=C/C(=O)c2ccc([Si](C)(C)C)cc2)ccc1O,52.8 µM,Active,–,–
COc1cc(/C=C/C(=O)c2c(O)c3ccccc3oc2=O)ccc1O[Si](C)(C)C(C)(C)C,45.5 µM,Active,–,–
COc1cc(/C=C/C=O)ccc1O [CONIFERYL ALDEHYDE],64.6 µM,–,–,–
COc1cc(/C=C/C(=O)c2ccc3c(c2)OCO3)ccc1O,46 µM,Active,Active,Active
COc1cc(/C=C/C(=O)c2c(O)c3ccccc3oc2=O)ccc1O,52.5 µM,Active,Active,Active

# Further lines, with some results ahead:
IC50 [1],SMILES,Activity [2],Activity [3],Activity [4]
43.8 µM,COc1cc(/C=C/C(=O)c2ccc(C(F)(F)F)cc2)ccc1O,Active,–,–
52.5 µM,COc1cc(/C=C/C(=O)c2ccc(OC)c(F)c2)ccc1O,Active,–,–
53.2 µM,COc1cc(/C=C/C(=O)c2cc(F)c(F)c(F)c2)ccc1O,Active,Active,Active
